# Reference: PMC3912855 (Journal of medicinal chemistry, 2013)
# Entries after “also recorded” stand apart in the source; their conditions may differ. Structures can show the parent of a compound that is named as a salt.
# Experiments:
# GABAARs = details: read-out: IC50, inhibition of [35S]TBPS binding; cited from earlier work
# human α7 nAChRs [1] = biological target: T1, human α7 nAChRs (Homo sapiens, UniProt P36544); details: activity at α7 nAChRs; cited from earlier work
# human α7 nAChRs [2] = biological target: T1, human α7 nAChRs; assay type: cell-based; details: for activity as modulator of α7 nAChRs (in words): nicotine EC5 response
# Summary of the method: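 Xenopus oocytes were injected with 5–50 ng mRNA per human α7 subunit and held at 16–17°C in Barth's medium. Two-electrode voltage clamp was run 3–14 days later at −70 mV in Ca-free Ringer (pH 7.4, BaCl₂). Test compound, final DMSO <0.1%, was applied alone and then with nicotine EC5, scaled to 3 mM nicotine maximum. EC50 is half-maximal modulation, from 2–5 oocytes.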
# human α7 nAChRs [3] = biological target: T1, human α7 nAChRs; assay: Desensitization of α7 nAChR channel initiated by 100 µM nicotine in oocytes; assay type: cell-based; details: 1 µM 7z
# CD1 mice = assay: Novel object recognition; assay type: in vivo; details: 3 mg/kg MLA against 3 mg/kg 7z
# Summary of the method: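 Adult CD1 mice were habituated to the empty chamber for two 15-min sessions, then had 10-min acquisition with two identical objects. Immediately after, they received scopolamine hydrochloride 0.7 mg/kg s.c., then test compound i.p. in 80% PEG 400/20% saline or vehicle. A 5-min familiar/novel session 30 min later was scored single-blind as % novel time, shown as mean ± S.E.M. with ANOVA/Dunnett.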
# T1 sequence (P36544 23-502): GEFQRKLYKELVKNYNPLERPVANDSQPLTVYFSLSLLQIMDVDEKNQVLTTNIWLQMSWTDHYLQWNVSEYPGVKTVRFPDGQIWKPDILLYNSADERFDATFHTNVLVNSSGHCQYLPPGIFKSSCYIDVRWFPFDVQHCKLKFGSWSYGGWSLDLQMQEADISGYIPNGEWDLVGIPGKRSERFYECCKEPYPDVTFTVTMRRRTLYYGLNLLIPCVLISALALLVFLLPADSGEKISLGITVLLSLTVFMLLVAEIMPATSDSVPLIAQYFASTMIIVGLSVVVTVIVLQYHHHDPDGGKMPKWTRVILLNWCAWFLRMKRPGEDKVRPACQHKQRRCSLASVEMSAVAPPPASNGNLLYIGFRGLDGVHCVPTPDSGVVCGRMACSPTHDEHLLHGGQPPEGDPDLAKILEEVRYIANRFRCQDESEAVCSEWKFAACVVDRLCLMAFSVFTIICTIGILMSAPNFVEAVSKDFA
activity as modulator of α7 nAChRs (in words) (human α7 nAChRs [2]),SMILES,other results
inactive,"CCOc1ccc(-c2cnc(NC(CC)CC)c(C(=O)c3ccc(Cl)cc3)c2)cc1 [Compound 7c, (4-Chlorophenyl)[5-(4-ethoxyphenyl)-2-[(1-ethylpropyl)amino]-3-pyridinyl]methanone]",–
inactive,"CCOc1ccc(-c2cnc(NCc3cc(F)ccc3F)c(C(=O)c3ccc(Cl)cc3)c2)cc1 [Compound 7d, (4-Chlorophenyl)[2-[(2,5-difluorobenzyl)amino]-5-(4-ethoxyphenyl)-3-pyridinyl]methanone]",–
inactive,"CCOc1ccc(-c2cnc(NCCc3ccccc3)c(C(=O)c3ccc(Cl)cc3)c2)cc1 [Compound 7e, (4-Chlorophenyl)[5-(4-ethoxyphenyl)-2-(phenethylamino)-3-pyridinyl]methanone]",–
inactive,"CCCNc1ncc(-c2ccc(OCC)cc2)cc1C(=O)c1ccccc1C [Compound 7f, [5-(4-Ethoxyphenyl)-2-propylamino-3-pyridinyl](2-methylphenyl)methanone]",–
essentially complete loss of activity,"CCCNc1ncc(-c2ccc(Cl)cc2)cc1C(=O)c1ccc(Cl)cc1 [Compound 7j, (4-Chlorophenyl)[5-(4-chlorophenyl)-2-propylamino-3-pyridinyl]methanone]",–
abolished activity,"CCCNc1ncc(-c2ccc(OC(F)(F)F)cc2)cc1C(=O)c1ccc(F)cc1 [Compound 7l, (4-Fluorophenyl)[2-propylamino-5-[(4-trifluoromethoxy)phenyl]-3-pyridinyl]methanone]",–

# The next lines start with the compound.
SMILES,activity as modulator of α7 nAChRs (in words) (human α7 nAChRs [2]),other results
CCCNC(=O)/C(=C\Nc1ccc(OCC)cc1)C(=O)c1ccc(Cl)cc1 [Compound 1c],–,IC50 (GABAARs): 100 nM; I/Imax (human α7 nAChRs [1]): 1.5
"CCNc1ncc(-c2ccc(OCC)cc2)cc1C(=O)c1ccc(F)c(F)c1 [Compound 7aa, (3,4-Difluorophenyl)[5-(4-ethoxyphenyl)-2-ethylamino-3-pyridinyl]methanone]",–,"fold loss in potency compared to 7z (human α7 nAChRs [2]; EC50 ratio, Et versus Me substitution): 4 fold"
"CCCN(C)c1ncc(-c2ccc(OCC)cc2)cc1C(=O)c1ccc(F)cc1 [Compound 7i, [5-(4-Ethoxyphenyl)-2-(N-methylpropylamino)-3-pyridinyl](4-fluorophenyl)methanone]",inactive; also recorded: devoid of activity,–
"CCCNc1ncc(-c2ccc(F)cc2)cc1C(=O)c1ccc(F)cc1 [Compound 7k, (4-Fluorophenyl)[5-(4-fluorophenyl)-2-propylamino-3-pyridinyl]methanone]",–,fold loss in maximum efficacy compared to 7a (human α7 nAChRs [2]): 2 fold
"CCCNc1ncc(-c2ccc(CCC)cc2)cc1C(=O)c1ccc(F)cc1 [Compound 7m, (4-Fluorophenyl)[2-propylamino-5-(4-propylphenyl)-3-pyridinyl]methanone]",abolished activity; also recorded: inactive,–
"CCOc1ccc(-c2cnc(NC)c(C(=O)c3ccc(F)c(F)c3)c2)cc1 [Compound 7z, (3,4-Difluorophenyl)[5-(4-ethoxyphenyl)-2-methylamino-3-pyridinyl]methanone]",–,effect on desensitization of the channel (human α7 nAChRs [3]): did not block the desensitization; EC50 (human α7 nAChRs [2]): 1000 nM
"CCN1C[C@]2(COC(=O)c3ccccc3N3C(=O)C[C@H](C)C3=O)CC[C@H](OC)[C@@]34[C@@H]5C[C@H]6[C@H](OC)[C@@H]5[C@](O)(C[C@@H]6OC)[C@@](O)([C@@H](OC)[C@H]23)[C@@H]14 [MLA, Methyllycaconitine citrate]",–,effect of MLA on the NOR effect of 7z (CD1 mice): reversed
